Bioassay records (PubChem BioAssay)
An excerpt weighted towards active compounds, which were near 2.8% of everything screened.
PAFAH2 FP inh: inhibitors of human PAFAH2 | recombinant PAFAH2, FP-rhodamine activity probe, fluorescence polarization | inhibition, % at 3.39 µM | actives 0.99% (n = 340,000) | AID 492956;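 active = inhibition above the mean over all tested compounds plus 3 SD, cut at about 30% in these data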;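 also: inhibitors block probe labeling of enzyme so polarization drops; 0% = enzyme with DMSO and 100% = wells lacking PAFAH2 protein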
pPAFAH inh: pPAFAH (human) enzyme inhibition. recombinant pPAFAH, FP-rhodamine probe fluorescence polarization. actives 1.5% (n = 330,000). AID 463082. inhibition, % at 3.39 µM;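 active = inhibition above the mean inhibition across the screen plus 3 SD, cut at about 25% in these data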;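 also: inhibitors block binding of the rhodamine activity-based probe so polarization drops; 0% = enzyme with DMSO and 100% = wells lacking pPAFAH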
PAFAH1B2 FP inh: blocks human PAF acetylhydrolase 1b catalytic subunit 2; recombinant PAFAH1B2, FP-rhodamine activity probe, fluorescence polarization; inhibition, % at 3.39 µM; actives 1.2% (n = 340,000); AID 492953;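 active = inhibition above the mean of all tested compounds plus 3 SD, cut at about 24% in these data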;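 also: 0% = enzyme with DMSO and 100% = wells lacking PAFAH1B2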
HTRA1 inh: HTRA1 (human) protease inhibition; Q92743; recombinant HTRA1, FP-rhodamine activity-based probe, fluorescence polarization; inhibition, % at 5.96 µM; actives 0.5% (n = 340,000); AID 504803; in the data active = inhibition above about 36%;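 also: 0% = enzyme with DMSO and 100% = wells lacking enzyme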
Target sequence (Q92743 whole entry, looked up): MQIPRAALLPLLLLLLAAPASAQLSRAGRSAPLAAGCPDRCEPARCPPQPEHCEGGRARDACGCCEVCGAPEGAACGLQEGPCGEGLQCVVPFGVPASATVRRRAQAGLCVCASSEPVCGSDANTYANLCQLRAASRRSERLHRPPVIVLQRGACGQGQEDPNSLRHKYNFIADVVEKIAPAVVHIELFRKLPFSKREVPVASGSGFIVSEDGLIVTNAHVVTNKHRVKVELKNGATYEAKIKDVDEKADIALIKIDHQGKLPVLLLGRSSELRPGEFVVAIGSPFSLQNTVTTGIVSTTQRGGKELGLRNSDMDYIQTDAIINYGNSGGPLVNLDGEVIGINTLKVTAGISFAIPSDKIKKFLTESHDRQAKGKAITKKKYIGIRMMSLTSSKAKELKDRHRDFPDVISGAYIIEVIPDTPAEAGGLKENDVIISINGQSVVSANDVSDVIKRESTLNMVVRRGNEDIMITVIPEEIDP
PAFAH1B3 FP inh: blocks human PAF acetylhydrolase 1B catalytic subunit 3. Q15102. inhibition, % at 3.39 µM. actives 0.28% (n = 340,000). recombinant PAFAH1B3, FP-rhodamine probe, fluorescence polarization;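 active = inhibition above the screen-wide average of all tested compounds plus 3 SD, cut at about 25% in these data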;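 also: 0% = enzyme with DMSO only and 100% = wells lacking PAFAH1B3 protein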
Target sequence (Q15102 whole entry, looked up): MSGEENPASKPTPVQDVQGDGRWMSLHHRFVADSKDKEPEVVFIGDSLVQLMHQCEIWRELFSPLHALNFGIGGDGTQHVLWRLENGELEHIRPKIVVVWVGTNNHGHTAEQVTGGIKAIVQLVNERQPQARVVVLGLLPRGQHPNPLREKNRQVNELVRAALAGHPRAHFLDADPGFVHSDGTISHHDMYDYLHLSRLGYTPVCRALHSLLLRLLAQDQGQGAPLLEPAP
mABHD4 FP: inhibitors of mouse ABHD4. AID 720543. purified mABHD4, FP-Rh probe fluorescence polarization. inhibition, % at 8.92 µM. Q8VD66. actives 0.54% (n = 370,000);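 active = inhibition exceeding the mean over every tested compound plus 3 SD, cut at about 30% in these data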;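 also: 0% = plate median of compound wells and 100% = S159A mutant with DMSO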
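Assay system: Wild-type mouse ABHD4 protein | Medium: HEPES pH 7.0 buffer, 150 mM NaCl, 0.01% Pluronic F-127 | Incubation: Enzyme–compound pre-incubation 45 min, then probe 60 min, both 25 °C | Technique: Fluorescence polarization with parallel and perpendicular emission, 525/598 nm | Evaluation: % inhibition of FP-Rh probe binding versus controls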
PAFAH2 FP conf: confirmation of human PAFAH2 inhibitors. inhibition, % at 3.39 µM. actives 65% (n = 2,300). recombinant PAFAH2, FP-rhodamine activity probe, fluorescence polarization. AID 493030. shares compounds with PAFAH2 FP inh;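 active = mean inhibition over three repeats above a set limit taken from the earlier primary screen, cut at about 30% in these data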;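 also: inhibitor blocks binding of rhodamine activity probe so polarization falls; 0% = enzyme with DMSO and 100% = wells lacking PAFAH2 protein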
The depositor's hits bear a star; . = not tested or not shown.

SMILES	PAFAH2 FP inh	pPAFAH inh	PAFAH1B2 FP inh	HTRA1 inh	PAFAH1B3 FP inh	mABHD4 FP	PAFAH2 FP conf
Cc1cc(C(=O)OCC(=O)Nc2cccc(S(=O)(=O)N3CCOCC3)c2)c(C)o1	35.7*	6.6	-3.5	3.5	2.2	-7.3	27.2
O=C(COC(=O)/C=C/c1ccc(F)cc1)Nc1cccc(S(=O)(=O)N2CCCC2)c1	52.6*	1.2	-0.9	-25.4	0.4	-18.5	43.9*
COc1cc(/C=C/C(=O)OCC(=O)NCc2ccccc2OC)ccc1O	49.7*	8.8	11.1	-5.1	14.7	-0.1	48.7*
CC1CCc2sc(C(=O)OCC(=O)NC(C)C)cc2C1 (stereo unspecified)	31.0*	-0.8	1.3	-1.6	-2.6	-10.6	28.9
Cc1cccc(C(=O)NC2CC3CCC(C2)N3C)c1 (stereo unspecified)	0.1	.	4.8	-2.2	7.2	-4.1	.
COc1ccc(C(=O)OCC(=O)Nc2ccc(Cl)c(C(F)(F)F)c2)c(OC)c1OC	67.7*	20.6	3.4	31.8	-2.5	-23.7	76.8*
COc1ccc(OC)c(NC(=O)C2C(C(=O)O)C3(Cl)C(Cl)=C(Cl)C2(Cl)C3(Cl)Cl)c1 (stereo unspecified)	50.5*	-1.0	5.7	1.1	3.0	14.9	39.7*
O=C(COC(=O)c1ccc(OC(F)F)cc1)Nc1cccc(S(=O)(=O)NC2=NCCC2)c1	31.4*	1.4	-1.1	7.5	10.1	3.9	18.6
Cn1c(=O)c(=O)n(C)c2cc(S(=O)(=O)N3CCN(CCO)CC3)ccc21	.	.	.	.	.	1.2	.
C[C@@H]1CCN(C2CC2)S(=O)(=O)c2ccc(N3CC[C@H](N(C)C)C3)cc2O1	.	.	.	.	.	2.8	.
O=C(COC(=O)/C=C/c1ccccc1)NCc1ccccc1Cl	70.6*	0.3	0.9	-10.8	14.5	2.6	69.8*
COc1cc(/C=C/C(=O)OCC(=O)N(C)Cc2ccccc2)ccc1O	32.7*	5.0	2.9	-0.7	1.4	3.3	19.4
COc1ccc(C)cc1NC(=O)COC(=O)c1c(C)noc1C	45.8*	-1.3	-2.6	9.1	4.7	0.3	-0.7
COc1ccccc1NC(=O)COC(=O)/C=C/c1cccs1	31.1*	-4.4	4.2	-7.0	8.5	1.0	22.6
COc1ccc2c(c1)CCCN2C(=O)C1CCCN(S(=O)(=O)c2cccc3ccccc23)C1 (stereo unspecified)	.	.	.	.	.	4.3	.
CCOc1cccc(-c2nnc(SCC(=O)Nc3ccc4c(c3)OCO4)n2N)c1	.	.	.	.	.	-2.1	.
Cc1cc(C(=O)OCC(=O)Nc2ccccc2F)c(C)o1	39.3*	4.3	-0.2	-3.1	9.2	-2.3	31.6*
CC1(C)CC(=O)C2=C(C1)NC1=C(C(=O)c3ccccc31)C2c1cccnc1 (stereo unspecified)	1.1	6.9	1.6	9.6	7.0	16.0	.
O=C(COc1ccc(Cl)cc1)OCC(=O)N1CCCC1	36.7*	15.6	5.4	3.7	10.0	-3.9	21.2
CN(C(=O)COC(=O)c1ccc(NS(=O)(=O)c2cccs2)cc1)C1CCCCC1	69.9*	21.7	0.2	-4.1	11.8	-2.6	72.1*
Cc1ccc(S(=O)(=O)Nc2ccc3c(c2)nc(CCN2CCCC2)n3C)cc1	0.1	0.0	5.8	-5.0	-2.6	4.0	.
Cc1ccc(C=C2C(=O)c3ccccc3C2=O)o1	-0.9	9.5	-5.7	2.5	-2.3	10.4	.
COc1cccc(/C=N/Nc2cc(Cl)nc(C)n2)c1O	1.0	-2.6	2.9	19.2	17.8	2.0	.
O=C(OCC(=O)N1CCc2ccccc21)c1ccccc1F	56.5*	11.4	6.0	-5.0	2.2	-6.1	53.3*
COC(=O)c1c(NS(=O)(=O)c2ccc3ccccc3c2)sc2c1CCCC2	6.6	16.3	3.0	-4.7	3.9	7.2	.
SMILES	PAFAH2 FP inh	pPAFAH inh	PAFAH1B2 FP inh	HTRA1 inh	PAFAH1B3 FP inh	mABHD4 FP	PAFAH2 FP conf
CC1(C)CC(=O)C/C(=N/NC(=O)COc2ccc3ccccc3c2Br)C1	30.3*	8.3	8.7	-5.6	3.6	-7.5	15.6
O=C(COC(=O)c1ccc2ncsc2c1)Nc1cccc(Cl)c1	92.5*	-5.7	-2.5	-28.6	-3.0	-23.5	77.4*
COc1ccc(OCCn2c(C)nc3ccccc32)cc1	.	.	.	5.4	.	9.8	.
O=C(COC(=O)c1ccco1)Nc1ccc2c(c1)OCO2	62.8*	7.0	5.9	8.8	5.5	2.0	66.2*
CC(C)=CC(=O)OCC(=O)Nc1cc(C)cc(C)c1	81.2*	8.5	3.3	-1.1	11.2	-2.9	84.7*
COc1ccc(-c2nnn3c2Cn2c4ccccc4c(=O)n2[C@@H](C(C)C)C3)cc1	.	.	.	.	.	-6.1	.
O=C(CCC(=O)N/N=C/c1ccc(Br)s1)NCc1ccccc1	2.9	19.0	4.9	-2.4	6.8	4.5	.
COC(=O)c1ccc(-n2cncn2)c([N+](=O)[O-])c1	1.7	5.2	2.8	4.8	1.6	8.7	.
CN(C(=O)COC(=O)c1ccc(Cl)s1)C1(C#N)CCCCC1	30.1*	.	0.2	-9.0	-7.0	0.4	13.3
CN(c1ccccc1)S(=O)(=O)c1cccc(NC(=O)CSc2nncs2)c1	0.0	1.0	5.4	-8.8	0.8	3.0	.
CCCCOC(=O)Nc1nnc(COc2ccccc2)s1	-5.3	4.5	7.1	-7.0	-6.2	-5.5	.
CCOc1cc(C(=O)OCC(=O)Nc2c(C)cccc2C)ccc1OCC(=O)N1CCOCC1	50.5*	12.5	1.1	0.5	1.9	-5.4	67.7*
CCOc1ccc(NS(=O)(=O)N(C)C)cc1	5.2	1.8	2.0	3.1	2.2	0.6	.
COC(=O)[C@]12C[C@H](CC(=O)NCCc3ccccc3OC)C(=O)N(CCc3ccc(OC)c(OC)c3)C1=C[C@H](C(C)C)O[C@@H]2C1CC1	.	.	.	.	.	1.8	.
Cc1ccc(-n2c(SCC(=O)Nc3ccc4c(c3)OCCO4)nnc2-c2cccnc2)cc1	.	.	.	.	.	3.1	.
CC(C)(C)c1ccc(C(=O)OCC(=O)NC2CC2)cc1	73.4*	.	14.7	-2.2	0.7	-4.1	65.8*
CCc1cc2c(nc1CC)CCCN2S(=O)(=O)c1ccccc1C	.	.	.	.	.	0.1	.
O=C(C1CCN(c2cncnc2)CC1)N1CCOCC1	.	.	.	.	.	3.6	.
O=C(COC(=O)c1cc(Br)ccc1O)Nc1ccc2c(c1)OCCO2	3.6	3.3	1.9	-1.1	10.4	0.5	.
O=C(COC(=O)c1ccco1)Nc1cccc(Br)c1	90.9*	3.7	-3.0	0.4	5.6	-10.2	67.7*
